A selection: hits, their analogues and other compounds. The true share with any hit is near 2.8%.
Rtt109 Vps75: C. albicans Rtt109 histone acetyltransferase inhibition | inhibition, % at 34.9 µM | AID 540336 | 330,000 tested, 0.16% active | purified Rtt109/Vps75, ThioGlo CoA-SH fluorescence, 4 h;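 active = inhibition of at least 50% in every replicate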
GRIN3A LBD mod: modulators (binders) of human NR3A ligand-binding domain. Tm shift relative to glycine control, % at 25 µM. 340,000 tested, 2.5% active. AID 1259313. NR3A LBD differential scanning fluorimetry, Tm shift; 0% = protein alone, 100% = glycine-bound protein;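 active = melting temperature shift of at least 10% of the positive control shift, at one fixed dose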
GASC-1 inh: blocks human GASC-1 demethylase activity | inhibition, % at 2.35 µM | GST-JMJD2C(1-420) H3K9me3 demethylation, DELFIA europium | 330,000 tested, 0.069% active;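 active = more than half of a compound's replicate wells show inhibition beyond 50%, single wells judged on their own value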;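 note: signal counts dimethyl H3K9 product captured on neutravidin plate; 0% = median of DMSO wells and 100% = 0.3 times that DMSO median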
Target sequence (Q9H3R0 1-420 limits assumed): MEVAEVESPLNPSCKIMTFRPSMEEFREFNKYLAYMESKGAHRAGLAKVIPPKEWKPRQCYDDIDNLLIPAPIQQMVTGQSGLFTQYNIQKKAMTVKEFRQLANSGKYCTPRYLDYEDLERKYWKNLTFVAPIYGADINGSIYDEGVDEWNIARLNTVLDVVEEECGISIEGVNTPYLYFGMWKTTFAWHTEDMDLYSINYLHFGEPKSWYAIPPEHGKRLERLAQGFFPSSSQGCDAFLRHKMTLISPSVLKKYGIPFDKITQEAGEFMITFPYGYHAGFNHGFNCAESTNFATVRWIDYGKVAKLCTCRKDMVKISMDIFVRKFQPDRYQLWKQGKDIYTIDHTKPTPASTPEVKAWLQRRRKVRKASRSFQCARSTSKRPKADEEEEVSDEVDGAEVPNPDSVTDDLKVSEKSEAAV
T cell HTS: T cell immune modulators affecting CD8 T cell-vesicle binding | 2C CD8+ T cell-vesicle binding, flow cytometry; stronger effect = lower value | AID 2052 | response (vesicle binding), % at 7 µM | 330,000 tested, 0.068% active;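 active = response, share of CD8 T cells binding vesicles, and their 90th percentile fluorescence all below set limits, cut at about 80% in these data, passing the limit was not always enough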;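 note: values below 100% mean blocked vesicle binding to the CD8+ T cells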
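Incubation: binding step 1.5 h, 37 °C, antibody labelling 20 min, ice; system: murine 2C transgenic CD8+ T lymphocytes; technique: cytometric PE anti-B7-1 and Alexa647 anti-CD8 signals after 1% paraformaldehyde fixation; also added: QL9-charged Drosophila Ld/ICAM-1/B7-1 vesicles; control set: naked versus QL9-loaded vesicles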
Active calls of the source: *; i = inactive; ? = inconclusive; nt = not tested or not shown.

SMILES	Rtt109 Vps75	GRIN3A LBD mod	GASC-1 inh	T cell HTS
Cc1cc(C)n2nc(C(=O)NCc3ccccc3)nc2n1	1	24*	-4	400
Cc1ccccc1N1CC(C(=O)Nc2ccncc2)CC1=O (stereo unspecified)	6	-1	?	471
O=C(/C=C/Nc1ccc([N+](=O)[O-])cc1Br)c1cccc2ccccc12	51*	13*	22	392
COc1ccc(C=NNc2ccc([N+](=O)[O-])cc2S(=O)(=O)Nc2ccccc2C(=O)O)cc1OC	-2	31*	1	178
COc1ccc(N/N=C(\C=N\O)C(=O)c2ccc(OC)cc2)cc1	-8	-3	4	146
COc1cc(SC#N)ccc1N=Cc1c(C)[nH]n(-c2ccc(C)c(C)c2)c1=O	56*	5	-3	877
CCC(=O)Nc1nc2ccc(NC(C)=O)cc2s1	-12	4	41	469
O=C(CSc1nc(Nc2ccccc2)nc(N2CCOCC2)n1)Nc1cccc([N+](=O)[O-])c1	23	17*	-1	345
CC(=O)Nc1ccc(NC(=O)C(C)NC(C)c2cccc3ccccc23)cc1 (stereo unspecified)	21	1	4	452
CN1C(C(=O)NCc2ccco2)CC2Cn3c(nc4cc(Cl)c(Cl)cc43)C21 (stereo unspecified)	-8	1	3	303
COCC(=O)N1CCC(Oc2ccc(C(=O)N(C)C3CCCCC3)cc2)CC1	0	-3	-10	226
CCOC(=O)NC(=O)/C(N=Nc1cc(C)cc(C)c1)=C(\C)O	8	1	-4	156
CN(CC(=O)Nc1ccc(Cl)c(C(F)(F)F)c1)C(=O)CNC(=O)C1CCCCC1	20	0	2	224
CCC(=O)Nc1ccc(C(=O)N/N=C/c2ccc([N+](=O)[O-])cc2)cc1	4	16*	-2	0
CCOC(=O)c1c(C)[nH]c(C)c1C(=O)COC(=O)c1cccc(C)c1O	-8	-10	-4	i
O=C(Nc1ccc2nc(-c3cccs3)[nH]c2c1)c1ccco1	-9	14*	17	244
CCC(Cc1ccccc1)NC(=O)c1ccc2nc(N3CCOCC3)sc2c1 (stereo unspecified)	-4	-1	0	i
Cc1ccc(OCC(=O)Nc2ccc(NC(=O)c3ccccc3)cc2)cc1C	-5	-5	11	509
CCOc1ccc(N2C(=O)S/C(=C\c3ccc(O)c(OC)c3)C2=O)cc1	-3	-1	-7	i
CCOC(=O)c1c(-c2ccccc2)csc1NC(=O)/C(C#N)=C/c1ccc(O)c(OC)c1	-34	27*	7	971
COc1cc2cc(CN(Cc3cccs3)C(=S)Nc3ccccc3)c(=O)[nH]c2cc1OC	1	17*	1	233
CC(=O)C1=C(C)NC(SCC(=O)Nc2nc3ccccc3s2)=C(C#N)C1c1ccc(Cl)cc1 (stereo unspecified)	-4	12*	-1	107
CSc1ccc(CNC(=O)C2CCC(=O)N(Cc3cccc(F)c3)C2)cc1 (stereo unspecified)	8	4	4	501
CCN(CC(=O)Nc1c(F)cccc1F)C(=O)c1ccc(=O)n(C)n1	-1	0	nt	nt
Cc1c(/C=N\NC(=O)c2ccc([N+](=O)[O-])cc2)cnn1C	1	-4	1	154
SMILES	Rtt109 Vps75	GRIN3A LBD mod	GASC-1 inh	T cell HTS
CCc1cc(C(=O)N/N=C/c2ccc(O)cc2O)c2ccccc2n1	7	-5	-4	194
CCCCN1C(=O)C(=O)N(CC(=O)Nc2ccccc2C(=O)OCC)C1=O	-5	1	-9	389
CSc1ccc(/C=C/C(=O)c2ccc(O)cc2)cc1	-1	11*	16	159
COC1=CC(=O)C(O)=C(CCCCCCC/C=C/CCCCCCCC2=C(O)C(=O)C=C(OC)C2=O)C1=O	6	25*	-5	196
CCCCS(=O)CC(CS(=O)CCCC)OC(=O)c1ccccc1 (stereo unspecified)	-10	-2	6	187
Cc1ccc(/C=C/S(=O)(=O)Nc2ccc(C)cc2)cc1	-29	-2	-17	222
CCOC(=O)c1cccc(NC(=O)c2ccc3c(c2)OCO3)c1	-2	1	-3	377
CCOc1cc(S(=O)(=O)Nc2ccc(Cl)cn2)ccc1F	30	11*	2	231
O=C(CSc1nc(Nc2ccccc2)nc(N2CCOCC2)n1)Nc1ccc([N+](=O)[O-])cc1	11	15*	-2	390
COc1cccc(CC(=O)OCC(=O)NC(=O)c2ccc(OC(F)F)cc2)c1	1	0	-7	271

Bioassay records (PubChem BioAssay)
